Source: PubChem
HCV core dimer: HCV core protein dimerization inhibition; actives 0.33% (n = 300,000); inhibition, % at 5 µM; AID 1899; TR-FRET GST/Flag-core106 dimerization, 1536-well;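 active = inhibition above the mean of all tested compounds plus 3 SD, set per screening campaign, cut at about 45% in these data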
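Assay system: Tagged HCV core106 pair (GST and Flag) | Buffer or medium: KF-containing HEPES buffer, pH 7.45, DTT, CHAPS, BSA | Also added: Eu donor and XL665 acceptor anti-tag antibodies | Dosing: One concentration, 5 µM, in 0.5% DMSO | Timing: 4 h at 22.5 °C | Technique: TR-FRET 671 and 617 nm emission | Repeats: Singlicate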
EBNA-1 inh: blocks EBNA-1 binding to DNA; actives 0.34% (n = 300,000); inhibition, % at 14.8 µM; EBNA-1 DNA binding, fluorescence polarization; in the data active = inhibition above about 28%
M18AAP inhibitor: blocks P. falciparum M18 aspartyl aminopeptidase; actives 1.2% (n = 290,000); AID 1822; inhibition, % at 7.35 µM; recombinant PfM18AAP, H-Glu-NHMec fluorogenic cleavage;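 active = inhibition above the campaign mean inhibition over all tested compounds plus 3 SD, cut at about 28% in these data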;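 also: 0% = plate median of test compound wells and 100% = 2 mM ZnCl2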
NS3 helicase inh: inhibitors of Hepatitis C virus NS3 helicase | NS3 helicase DNA unwinding, Cy5 molecular beacon fluorescence | inhibition, % at 10.9 µM | actives 0.56% (n = 290,000) | AID 1800;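 active = inhibition above the mean of all tested compounds plus 3 SD, set per campaign, cut at about 35% in these data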;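 also: 0% = DMSO wells and 100% = thioflavine S control wells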
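Measured by: Cy5 fluorescence, 0 and 60 min reads / Assay system: NS3 helicase fragment of HCV / Control set: low DMSO, high thioflavine S at 110 µM / Times: 1 h reaction at 25 °C, ATP-initiated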
ALR inh: inhibitors of human sulfhydryl oxidase ALR. purified ALR, DTT oxidation, H2O2 HRP-luminol luminescence. P55789. inhibition, % (no concentration beside the values). actives 3.8% (n = 290,000);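 active = mean replicate inhibition above about 79%, with every replicate also reaching it, limit read from the data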
Target sequence (P55789 whole entry, looked up): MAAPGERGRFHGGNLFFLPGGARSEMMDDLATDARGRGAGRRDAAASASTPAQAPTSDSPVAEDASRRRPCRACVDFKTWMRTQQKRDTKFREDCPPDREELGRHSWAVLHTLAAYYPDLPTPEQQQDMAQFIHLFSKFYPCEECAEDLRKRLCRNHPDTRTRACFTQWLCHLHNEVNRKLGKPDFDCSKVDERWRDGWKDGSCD
ZTA counter: ZTA (EBV) inhibition in EBNA-1 counter-screen; P03206; ZTA-DNA binding, fluorescence polarization; inhibition, % at 11 µM; actives 0.15% (n = 320,000); AID 2234; in the data active = inhibition above about 33%
Target sequence (P03206 whole entry, looked up): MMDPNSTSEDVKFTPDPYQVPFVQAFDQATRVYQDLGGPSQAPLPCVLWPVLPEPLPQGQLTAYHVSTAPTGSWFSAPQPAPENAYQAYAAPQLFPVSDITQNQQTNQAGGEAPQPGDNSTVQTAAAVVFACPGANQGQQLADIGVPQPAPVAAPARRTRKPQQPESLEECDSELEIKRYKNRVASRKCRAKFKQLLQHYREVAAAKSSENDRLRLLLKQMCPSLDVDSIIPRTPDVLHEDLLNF
NS3 hel confirm: HCV NS3 helicase inhibition, confirmation assay. shares compounds with NS3 helicase inh. NS3 helicase DNA unwinding, Cy5 molecular beacon fluorescence. inhibition, % at 10.9 µM. actives 31% (n = 1,600). AID 1943;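 active = inhibition above the mean of all tested compounds plus 3 SD, cutoff set per campaign, cut at about 36% in these data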
FID counter trip: intercalator displacement, NS3 helicase counter-screen; actives 4% (n = 1,600); DNA fluorescent intercalator displacement, fluorescence; AID 1945; inhibition, % at 7.9 µM; shares compounds with NS3 helicase inh; in the data active = inhibition above about 37%;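 also: 0% = vehicle and 100% = reference compound; higher means more displacement of ethidium bromide from the DNA hairpin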
* = called active by the depositor; . = no result given; + = active, no number. A selection: hits, their analogues and other compounds. The true share with any hit is near 5.2%.

SMILES | HCV core dimer | EBNA-1 inh | M18AAP inhibitor | NS3 helicase inh | ALR inh | ZTA counter | NS3 hel confirm | FID counter trip
CCOC(=O)C1=C(O)/C(=C/c2ccc(OCC(=O)O)c(OC)c2)SC1=Nc1ccc(OC)cc1 | 2 | -1 | -3 | 36* | 44 | -9 | 42* | -16
O=c1cc(-c2ccc([N+](=O)[O-])cc2)nc2cc(-c3ccc(Cl)cc3)[nH]n12 | -2 | -9 | 15 | 48* | -4 | 13 | 30 | -1
Cc1ccc(CCNC(=O)Cn2ccc3cc(S(=O)(=O)N4CCCC4)ccc32)cc1 | 3 | 1 | 8 | -5 | 1 | 9 | . | .
COc1ccc(S(=O)(=O)N2CCCOC2CNC(=O)C(=O)NCc2ccccn2)cc1 (centres undefined) | -1 | 3 | 6 | -3 | -3 | 9 | . | .
CCN(CC)CCn1c(=S)[nH]c2cc3c(cc2c1=O)OCO3 | 0 | -1 | 14 | 0 | 69 | 2 | . | .
NS(=O)(=O)c1ccc(CCNC(=O)COC(=O)Cc2c(F)cccc2Cl)cc1 | -2 | -4 | 1 | 0 | -2 | 9 | . | .
O=C1S/C(=C\C=C\c2ccco2)C(=O)N1c1ccccc1 | 30 | 8 | 15 | 49* | . | 15 | 45* | 34
COc1ccc2c(c1)O/C(=C\c1ccco1)C2=O | -4 | -5 | 4 | 44* | -5 | -7 | -1 | 24
O=C(COC(=O)c1c2c(nc3ccccc13)CCCC2)c1cccs1 | -5 | 2 | -6 | 41* | 0 | -9 | -6 | -20
CCOC(=O)C1(Cc2ccccc2C)CCCN(C(=O)c2ccc(OC)o2)C1 (centres undefined) | -4 | -6 | 2 | 2 | 7 | 3 | . | .
CN(C)C1(CNC(=O)C2CCC(=O)N(CCc3ccc(Cl)cc3)C2)CCCCC1 (centres undefined) | -3 | 6 | -10 | 3 | 0 | 8 | . | .
Cc1cc(C)cc(Oc2nc3ccccn3c(=O)c2/C=C(\C#N)C(=O)NC2CCS(=O)(=O)C2)c1 (centres undefined) | 7 | -20 | 4 | -1 | 35 | -16 | . | .
CC(CCN1C(Nc2ccccc2)=NC[C@@H]1Cc1ccccc1)c1ccccc1 (some centres undefined) | 4 | 3 | 0 | -77 | -5 | 7 | . | .
COc1ccc(S(=O)(=O)CCC(=O)NC2CCCCC2)cc1 | 0 | -1 | 4 | -3 | 10 | -10 | . | .
Cc1cc(C)c(C)c(S(=O)(=O)N(C)CCc2ccccn2)c1C | . | . | . | . | -2 | . | . | .
O=c1[nH]n2c(=O)c3c([nH]c2c1N=Nc1cccc(C(F)(F)F)c1)CCCC3 | -1 | 27 | 25 | 64* | 97* | 22 | 79* | 20
O=C(O)c1cc(-c2ccco2)nn1-c1ccc(Cl)cc1 | . | . | -7 | 44* | . | . | 83* | 7
COc1cc(-c2nc(CN3CCCN(C(=O)c4ccco4)CC3)c(C)o2)ccc1F | -5 | -7 | -3 | -4 | -5 | 5 | . | .
CCCNC(=O)COc1coc(CN2CCN(c3ccccc3OC)CC2)cc1=O | 0 | 16 | -10 | 1 | 11 | 18 | . | .
COCCn1c(-c2ccc(OC)cc2)cnc1SCC(=O)Nc1cccc2ccccc12 | 6 | -1 | 5 | 47* | . | -20 | -16 | -41
Cc1cccn2c(=O)c3cc(C(=O)NCc4ccco4)c(=N)n(C4CCCCC4)c3nc12 | 20 | -4 | 18 | -7 | . | 8 | . | .
Oc1ccc(Cl)cc1CNCc1ccc(Cl)nc1 | . | . | . | . | 12 | 0 | . | .
O=C(CCc1nc2ccccc2c(=O)[nH]1)OCC(=O)N1CCc2ccccc21 | 5 | 4 | -14 | 70* | -1 | 9 | -14 | -18
COC(=O)c1ccc(N2NC(=O)/C(=C/c3ccc(OC)c(OC)c3)C2=O)cc1 | 7 | 3 | 6 | 40* | 12 | 10 | -16 | -7
CCN(C(=O)CCS(=O)(=O)c1ccc2c(c1)oc(=O)n2C)c1ccc(OC)cc1 | -7 | -11 | -4 | -10 | -8 | -4 | . | .
SMILES | HCV core dimer | EBNA-1 inh | M18AAP inhibitor | NS3 helicase inh | ALR inh | ZTA counter | NS3 hel confirm | FID counter trip
Cc1cc(NC(=O)c2ccccc2C)ccc1NC(=O)c1ccccc1Cl | -4 | 7 | 3 | -3 | 1 | -2 | . | .
Clc1ccc(C2Nc3cccc4cccc(c34)N2)cc1 | 18 | 8 | 12 | 69* | -6 | -2 | -28 | 26
CC(=O)c1ccccc1NC(=O)CN1C(=O)CS/C1=C\c1nc(-c2ccc(C)cc2)cs1 | 31 | -1 | -2 | 37* | 14 | -13 | -3 | -16
Cc1ccc2nc(N3C(=O)C(O)=C(C(=O)c4ccc(C)o4)C3c3cccc(O)c3)sc2c1 (centres undefined) | 11 | 10 | 23 | 44* | . | 13 | 106* | 4
Cc1c(Br)c(O)c(Br)c(O)c1/C=N/n1c(-c2ccccc2)n[nH]c1=S | -12 | -14 | 29* | 36* | 98* | -8 | 70* | -4
CCn1nc(C)cc1C(=O)N1CCCC(Nc2ccc(C(C)C)cc2)C1 (centres undefined) | . | . | 0 | 12 | . | . | . | .
NS(=O)(=O)c1ccc(S(=O)(=O)NCCc2ccccc2)cc1 | -2 | 10 | 6 | 6 | -11 | 6 | . | .
CCOC(=O)c1ccc2c(c1)nc(-c1ccccn1)n2CC | -6 | -5 | -12 | 36* | -4 | -10 | 1 | -17
CCN(CC)c1ccc2nc3ccccc3[n+](CC)c2c1 | -378 | 174* | 1 | 57* | -8 | + | 99* | 51*
CCCCCCCc1nn2c(=O)cc(O)nc2s1 | -7 | 11 | -3 | 36* | -5 | 12 | -19 | 8
CC(C)(Oc1ccc(-c2ccco2)cc1)C(=O)O | 1 | 1 | -6 | 41* | -5 | -8 | 30 | 3
O=C(C1=C(O)C(=O)N(CC2CCCO2)C1c1ccc(Cl)cc1Cl)c1ccco1 (centres undefined) | -1 | 2 | 10 | 68* | 7 | 14 | -3 | -21
Nc1nc(-c2ccco2)cs1 | -6 | -1 | 8 | 37* | -107 | -6 | -14 | -1
CC(CC(=O)NC1CCCCC1)S(=O)(=O)c1ccc2c(c1)NC(=O)CO2 (centres undefined) | -10 | -1 | 12 | 38* | -2 | -4 | -20 | -2
CCOC(=O)/C=C/C(=O)OCc1csc(CC(=O)Nc2ccccc2C)n1 | -13 | -8 | 12 | 38* | 6 | -11 | -19 | -25
